Experimental findings from PubChem BioAssay AID624068 (Broad Institute, 2012) are described below.

In the experiment the test system is S. cerevisiae W303 JC-1 mitochondrial potential, flow cytometry. The experiment is described as follows: mitochondrial membrane depolarization in S. cerevisiae W303, mechanism study for C. glabrata antifungal project, flow cytometry, single point, dry powder (AID 624068). The settings on record: at 1 µM; hits give high values. The method, boiled down: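 Assay system – Saccharomyces cerevisiae W303-1a yeast cells · Measured by – JC-1 flow cytometry, 488 nm excitation · Buffer or medium – SD-CSM growth medium containing 2% glucose · Timing – 90 min 30 °C pre-growth, 4 h compound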

Inconclusive results are not listed.

`CCOC(=O)N1C(=O)C2(CCCCC2)N(c2ccc(C)cc2)C1=S`: the mitochondrial depolarization score was 27.8.
